Compound activity from PubChem.
Compounds with a hit are over-represented: about 3% of the library has one in this group of screens.
5HT1a antag – 5-HT1a (human) receptor antagonism | P08908 | CHO 5-HT1a Ga15 NFAT-bla reporter, antagonist mode | inhibition, % at 10 µM | 62,000 tested, 0.68% active;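 active = inhibition above the mean of all tested compounds plus 3 SD, cut at about 43% in these data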;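 note: receptor stimulated by 5-CT agonist at 100 nM near EC80; beta-lactamase reporter measured by ratiometric fluorescence of a cleavable substrate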
S1P1 ag pot – S1P1 (human) agonism or agonism potentiation; S1P1 CRE-bla cells, forskolin, beta-lactamase FRET, potentiator mode; S1P1 agonist co-added at EC20, 2 nM; 100% = saturating reference agonist, 0% = basal; activation, % at 9.5 µM; P21453; 56,000 tested, 0.57% active; AID 449;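 active = activation above a cutoff set at the mean activation of all tested compounds plus 3 SD, cut at about 54% in these data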;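 note: forskolin at 4 µM as EC80 and the EC20 agonist is SEW2871; 100% = SEW2871 at its EC100 plus forskolin at EC80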
5HT1E ag – activates the human 5-HT1E serotonin receptor | P28566 | CHO 5-HT1E Ga15 NFAT-bla reporter, FRET; 0% DMSO wells, 100% control agonist wells | activation, % at 6 µM | 65,000 tested, 0.69% active | AID 574;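 active = activation above a set limit, the screen-wide mean activation plus 3 SD, cut at about 8.5% in these data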;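 note: 100% = positive control agonist at 1 µM giving full maximal response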
Target sequence (P28566 whole entry, looked up): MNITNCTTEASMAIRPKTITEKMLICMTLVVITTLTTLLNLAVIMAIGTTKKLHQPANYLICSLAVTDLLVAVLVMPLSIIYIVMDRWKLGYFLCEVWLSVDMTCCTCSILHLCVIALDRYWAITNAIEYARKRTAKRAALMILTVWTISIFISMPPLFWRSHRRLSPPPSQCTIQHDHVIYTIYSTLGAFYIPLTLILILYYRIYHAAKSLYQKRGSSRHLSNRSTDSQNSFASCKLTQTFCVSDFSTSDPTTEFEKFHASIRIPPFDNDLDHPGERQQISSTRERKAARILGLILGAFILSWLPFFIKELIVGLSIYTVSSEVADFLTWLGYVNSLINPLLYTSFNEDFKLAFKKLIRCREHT
S1P3 agonist – agonists of human S1P3 receptor; S1P3 NFAT-BLA reporter cells, agonism, FRET ratio; relative to 1 µM S1P, basal subtracted; activation, % at 4.5 µM; 60,000 tested, 0.1% active; Q99500; AID 373;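 active = activation above the screen-wide mean plus 3 SD, cut at about 4.5% in these data, passing the limit was not always enough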
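Material: Human S1P3 NFAT-BLA reporter CHO cells | Incubation: Overnight plating, 4 h compound 37 °C, 2 h substrate RT | Signal: FRET β-lactamase substrate fluorescence, excitation 405 nm, 460/535 nm emission ratio, background-subtracted | Compound: 4.5 µM final, single dose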
HTR1A agonist – activates the human 5-HT1a serotonin receptor; P08908; CHO 5-HT1a Ga15 NFAT-bla reporter, FRET ratio; 0% basal, 100% maximal reference agonist; 65,000 tested, 0.56% active; activation, % at 10 µM; AID 567;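 active = activation above the screen-wide mean activation plus 3 SD, cut at about 19% in these data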;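 note: 0% = DMSO wells and 100% = 5-CT at EC100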
HTR1E antagonist – blocks the human 5-HT1E serotonin receptor | AID 571 | CHO 5-HT1E Ga15 NFAT-bla reporter, FRET, antagonist | inhibition, % at 6 µM | 65,000 tested, 0.99% active;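 active = inhibition above a set limit, the mean inhibition across every tested compound plus 3 SD, cut at about 29% in these data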;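 note: signal is the 460 over 535 nm emission ratio of beta-lactamase substrate; 0% = agonist plus DMSO wells and 100% = wells without agonist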
Numbers without * were called inactive; · = not tested or not shown.

SMILES	5HT1a antag	S1P1 ag pot	5HT1E ag	S1P3 agonist	HTR1A agonist	HTR1E antagonist
N#Cc1cc2c(=O)n3ccccc3nc2n(CCCN2CCOCC2)c1=O	-24	-36	5	4	15	-34
CCOC(=O)N1CCC(NC(=O)c2cc3c(-c4ccc(OC)c(OC)c4)nn(C)c3s2)CC1	15	2	0	-2	0	29*
CCN(CC)S(=O)(=O)c1ccc(/C(O)=C(\C#N)c2nc3ccccc3n2C)cc1	-23	11	0	0	15	39*
COc1ccc2c(c1)c(CCN1C(=O)c3ccccc3C1=O)cn2C(=O)c1ccco1	8	-6	0	-1	0	7
CCn1c(SCC(=O)Nc2nc3ccccc3s2)nc2c(c1=O)SC(C)C2 (configuration not stated)	-16	46	-1	0	0	-11
Cn1c(=O)cc(OCC(=O)NCCCN2CCN(c3ccccc3F)CC2)c2ccccc21	61*	3	6	-1	5	2
Cc1ccc2[nH]c(-c3ccccc3)cc(=O)c2c1	35	4	0	-2	-4	70*
O=C(Oc1c(CN2CCOCC2)cc(Cl)c2cccnc12)c1ccc(F)cc1	17	-8	2	-1	-1	37*
O=C(NCCCN1CCOCC1)[C@@H]1CSC2c3ccccc3C(=O)N21 (some centres not stated)	2	0	-2	-2	-2	17
COc1ccc(C(NC(=O)CNC(C)=O)C(=O)Nc2ccc3c(c2)OCCO3)cc1 (configuration not stated)	-5	-21	-1	0	-1	-11
Cc1cccc(N2CCN(C(=O)CCn3c(=O)[nH]c4ccccc4c3=O)CC2)c1C	-18	8	0	0	2	-9
COc1cc2c(C(=O)NCCCN3CCN(c4cccc(Cl)c4)CC3)cn(C)c(=O)c2cc1OC	5	·	16*	·	12	12
O=C(NCC1CCCO1)c1cc2n(n1)C(C(F)(F)F)CC(c1ccc(F)cc1)N2 (configuration not stated)	-8	-1	0	0	-4	-7
CCOC(=O)N1CCN(CC(O)c2ccc3cc[nH]c3c2)CC1 (configuration not stated)	2	-5	-1	23	1	2
O=C(NCc1cccs1)C1CCN(c2ccc(S(=O)(=O)N3CCOCC3)cc2Cl)CC1	27	16	0	-2	1	40*
Cc1cc(C)n(-c2nc(NCc3cccnc3)c3c4c(sc3n2)COC(C)(C)C4)n1	-6	-86	0	13*	1	15
Cc1nc2nc(-c3cccs3)cn2nc1C	12	29	0	0	-4	39*
COc1nc(NCCC2=CCCCC2)nc(OC)n1	-14	·	0	-1	51*	3
O=C(NCCCN1CCCC1)c1cccc(N2CCCC2=O)c1	7	·	-1	·	-2	0
Cc1noc(C)c1CSc1nc2ccccc2c(=O)n1-c1ccccc1	31	14	0	0	1	21
CC1CCN(C(=O)CSc2ccc3nnc(-c4ccc(F)cc4)n3n2)CC1	-1	4	-1	-1	-2	0
CCn1c2ccccc2c2nc3cc(S(=O)(=O)N4CCOCC4)ccc3nc21	6	-57	1	2	3	50*
CN(CCCC(=O)Nc1ccncc1)S(=O)(=O)c1ccc(Cl)cc1	2	35	-1	-2	-1	3
COCCn1c(CNc2ccc(F)cc2)nnc1SCC(=O)Nc1ccc(OC)cc1OC	-17	·	0	·	0	-2
O=C(NCCS(=O)CCNC(=O)C(F)(F)F)C(F)(F)F	-3	-13	0	1	-4	-6
COc1ccc(Cc2nc(-c3ccc(-n4cccc4)cc3)no2)cc1OC	0	66*	1	-1	2	3
Nc1ccc2c(C(F)(F)F)cc(=O)oc2c1	8	20	2	1	6	42*
CCCOc1nc(N)c(C#N)c(-c2ccccc2F)c1C#N	-2	-22	0	-1	-1	13
CCSc1ccccc1C(=O)Nc1cc(C)on1	-1	·	14*	-1	-2	-3
